Screens from PubChem BioAssay.
An excerpt weighted towards active compounds, which were near 2.9% of everything screened.
SENP1 inh: inhibitors of human SENP1 SUMO protease catalytic domain; recombinant SENP1 catalytic domain, CyPet-SUMO1-YPet FRET cleavage; inhibition, % at 10 µM; 360,000 compounds, 0.21% hits; AID 624204;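 active = inhibition at least 30% at 10 µM, raw YFP signal under a set limit, fluorescence ratio 0.5 to 1.5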;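 note: 0% = enzyme with DMSO and 100% = no enzyme wells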
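material = recombinant human SENP1 catalytic domain, His6-tagged | quantity = 20 pM enzyme | reagent = 25 nM SUMO1 FRET substrate | compound dosing = 10 µM single point, 0.5% DMSO | timing = 50 min enzyme reaction, room temperature, light-protected | detection = FRET, CFP and YFP emission | control set = no-enzyme low, enzyme-DMSO high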
SENP6 block: blocks the human protease SENP6. Q9GZR1. Recombinant SENP6 catalytic domain, aminoluciferin luminescence. inhibition, % at 10 µM. 330,000 compounds, 1.8% hits;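 active = inhibition above about 50% at the single tested dose, limit read from the data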;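 note: plate controls were DMSO wells with enzyme for no effect and DMSO wells lacking enzyme for full effect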
SENP8 block-1: blocks the human protease SENP8. Q96LD8. purified SENP8, Z-RLRGG-aminoluciferin cleavage, luminescence. inhibition, % at 10 µM. 330,000 compounds, 1.2% hits. AID 2540; in the data active = inhibition above about 50%
SENP7 block: inhibitors of human SENP7 protease; Q9BQF6; recombinant SENP7, Z-RLRGG-aminoluciferin luminescence, 40 min; 330,000 compounds, 1.5% hits; inhibition, % at 5 µM;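 active = inhibition above about 50% at the single test dose, limit read from the data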;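 note: plate controls were DMSO with enzyme for no effect and no enzyme buffer wells for full effect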
Apaf-1 inh: inhibitors of human Apaf-1 apoptosome | O14727 | reconstituted apoptosome caspase-3 activity, DEVD-Rh110 fluorescence | inhibition, % at 20 µM | 330,000 compounds, 0.71% hits; active = inhibition of at least 40% at 20 µM;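 note: plate controls were DMSO wells for no effect and DEVD-CHO caspase inhibitor wells for full effect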
Target sequence (O14727 whole entry, looked up): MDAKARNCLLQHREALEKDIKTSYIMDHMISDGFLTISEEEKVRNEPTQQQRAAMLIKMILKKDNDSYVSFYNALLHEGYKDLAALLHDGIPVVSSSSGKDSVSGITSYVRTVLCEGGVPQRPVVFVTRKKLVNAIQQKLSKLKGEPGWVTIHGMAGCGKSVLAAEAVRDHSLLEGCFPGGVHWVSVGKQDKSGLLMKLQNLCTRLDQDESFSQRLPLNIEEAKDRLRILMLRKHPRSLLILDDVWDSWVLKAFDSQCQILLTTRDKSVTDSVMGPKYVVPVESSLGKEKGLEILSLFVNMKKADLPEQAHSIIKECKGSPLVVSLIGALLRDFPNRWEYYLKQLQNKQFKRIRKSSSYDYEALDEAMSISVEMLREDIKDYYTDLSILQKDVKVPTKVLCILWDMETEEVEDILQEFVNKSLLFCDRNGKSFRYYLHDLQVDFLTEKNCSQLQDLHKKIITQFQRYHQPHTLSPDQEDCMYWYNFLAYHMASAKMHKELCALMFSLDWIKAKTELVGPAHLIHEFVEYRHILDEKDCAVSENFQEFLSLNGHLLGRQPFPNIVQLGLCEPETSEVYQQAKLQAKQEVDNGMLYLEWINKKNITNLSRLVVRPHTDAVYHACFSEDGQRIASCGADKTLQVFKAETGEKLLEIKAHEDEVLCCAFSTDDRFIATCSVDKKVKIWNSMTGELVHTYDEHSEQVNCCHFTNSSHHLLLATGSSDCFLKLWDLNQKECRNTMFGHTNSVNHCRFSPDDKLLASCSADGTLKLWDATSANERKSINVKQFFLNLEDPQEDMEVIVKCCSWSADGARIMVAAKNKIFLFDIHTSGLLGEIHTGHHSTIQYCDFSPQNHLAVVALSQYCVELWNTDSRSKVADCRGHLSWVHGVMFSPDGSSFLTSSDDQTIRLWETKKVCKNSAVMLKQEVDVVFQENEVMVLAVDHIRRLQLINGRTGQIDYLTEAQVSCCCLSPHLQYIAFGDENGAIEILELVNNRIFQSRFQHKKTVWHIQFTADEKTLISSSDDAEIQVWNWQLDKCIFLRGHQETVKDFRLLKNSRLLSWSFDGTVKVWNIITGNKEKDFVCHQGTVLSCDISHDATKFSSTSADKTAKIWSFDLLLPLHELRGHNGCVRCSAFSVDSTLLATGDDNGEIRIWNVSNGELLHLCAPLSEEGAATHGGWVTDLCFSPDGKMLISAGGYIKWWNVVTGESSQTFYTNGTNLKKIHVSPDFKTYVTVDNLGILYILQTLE
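System: reconstituted apoptosome with Apaf-1, cytochrome c, caspase-9, procaspase-3, dATP; Signal: Rh110 fluorescence intensity; Schedule: 30 min compound preincubation, 50 min activation, room temperature; Reagent: cytochrome c trigger plus (Z-DEVD)2-Rh110 caspase-3 substrate.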
SENP8 block-2: SENP8 (human) protease inhibition; recombinant SENP8, Nedd8 substrate fluorescence; inhibition, % at 20 µM; 360,000 compounds, 0.64% hits; in the data active = inhibition mostly above about 40%, no sharp cut-off; inactive = mostly below about 27%
Numbers without * were called inactive; i = inactive; . = not tested or not shown.

SMILES	SENP1 inh	SENP6 block	SENP8 block-1	SENP7 block	Apaf-1 inh	SENP8 block-2
CCCNC(=O)COc1coc(CN2CCN(c3ccccc3F)CC2)cc1=O	-1.3	-16.1	-2.2	5.0	-5.5	16.0
COC(=O)CCCn1cc(CN2CC(N3CCN(Cc4ccccc4F)CC3)CS2(=O)=O)nn1 (centres undefined)	1.7	.	.	.	.	5.5
COc1ccccc1-c1cnc(C(O)c2ccc(C(C)(C)C)cc2)[nH]1 (centres undefined)	-2.1	.	.	.	.	6.3
CC1=NN(CCC#N)C(=O)/C1=C/c1ccc(N(C)C)cc1	2.0	2.0	-5.4	2.4	-1.7	22.2
CCCCNC(=O)C(C1CCCCC1)N(CCN(C)C)C(=O)CCCN1C(=O)NC(c2ccc(-c3ccccc3)cc2)C(C(=O)OCc2ccccc2)=C1C (centres undefined)	.	.	.	9.4	64.3*	.
Cc1ccc(C(C)C)c(OCc2nn(CC(=O)c3ccc(OC(F)F)cc3)c3[n+]2CCCCC3)c1	67.3*	-36.5	-12.9	4.4	26.1	10.6
CCOC(=O)N1CCC(NC(=O)CCCN2C(=O)CSc3ncccc32)CC1	-0.4	-13.9	-3.6	-2.8	2.0	16.2
O=C(COc1ccc(Cl)cc1Cl)OCn1nnc2ccccc2c1=O	4.4	-11.9	-7.4	-4.8	-2.1	16.6
O=C(Nc1cc(Cl)ccc1N1CCCC1)C1=NN(c2ccccc2)C(=O)CC1	-0.2	-8.3	-3.8	0.9	12.4	18.5
CCCCCCc1cc2cc(-c3nnc(-c4cc(OC)c(OC)c(OC)c4)o3)c(=O)oc2cc1O	.	1.5	9.4	6.4	62.9*	.
Oc1ccc(/C=N/N=C(c2ccccc2)c2ccccc2)c(O)c1O	-32.0	.	.	.	.	33.5*
O=C(Nc1nc2c(s1)CCCC2)c1cccs1	1.0	95.0*	92.4*	96.4*	13.8	-37.1
O=c1c2ccccc2cnn1CCOc1ccccc1	-1.5	91.5*	91.6*	92.9*	5.6	8.3
Cc1ccc(N=Cc2cc(Cc3ccccc3Cl)cc([N+](=O)[O-])c2O)c(O)c1	6.9	17.0	10.3	-7.7	28.9	51.6*
CC1CC(C)CN(S(=O)(=O)c2cccc(C(=O)N3CCN(c4ccc(F)cc4)CC3)c2)C1 (centres undefined)	-1.4	-6.3	-1.2	0.5	23.8	0.8
O=[N+]([O-])c1ccc(O)c(/C=N/NC2=NS(=O)(=O)c3ccccc32)c1	-23.0	86.2*	82.4*	94.7*	3.0	-102.7
C=CCN1C(=O)/C(=C/c2ccc(OC(C)=O)c(OCC)c2[N+](=O)[O-])SC1=S	25.7	.	.	.	.	65.3*
CCCSc1nc2c(cnn2-c2ccccc2)c(=O)n1N	0.6	31.5	21.8	35.8	-2.8	5.6
O=C(c1cc(-c2ccc(Br)cc2)on1)N1CCc2ccccc2C1	1.1	-23.7	-0.9	-4.4	13.0	14.6
CCCc1ccc(C(=O)NNC(=O)c2ccc(Br)cc2)cc1	1.2	-8.1	7.6	2.3	-0.4	18.1
COc1cccc(/C=N/Nc2ccc([N+](=O)[O-])cn2)c1O	-26.7	90.5*	83.5*	97.8*	5.5	-27.7
CCNC(=S)N=Nc1c(O)[nH]c2ccc([N+](=O)[O-])cc12	2.5	9.4	-3.5	9.4	-10.4	8.9
O=C1c2c(-c3ccc(Br)cc3)noc2CCN1Cc1cn(Cc2cccnc2)nn1	2.6	.	.	.	.	15.5
CN(Cc1ccccc1)C(=O)c1csc(COCCO)n1	-1.9	.	.	.	.	3.5
NC(=S)N=Nc1c(O)[nH]c2c(Br)cc(Br)cc12	5.6	-23.3	-8.6	-7.8	19.6	52.1*
SMILES	SENP1 inh	SENP6 block	SENP8 block-1	SENP7 block	Apaf-1 inh	SENP8 block-2
O=c1ccc(N=Nc2ccccc2)ccc1O	8.1	.	.	.	.	42.6*
COc1ccc(S(=O)(=O)N2CCCCCC2)cc1NC(=O)CCNC(=O)c1ccccc1Cl	-2.3	.	.	.	.	12.2
O=C(Nc1ccc2nsnc2c1)N1CCCCCC1	-8.7	-15.0	3.8	12.9	13.2	i
CNc1nc2cc([N+](=O)[O-])c([N+](=O)[O-])cc2nc1NC	43.2*	.	.	.	.	11.1
Cc1occc1C(=O)N/N=C/c1ccc(OCc2ccccc2)cc1	2.7	90.0*	80.1*	90.4*	8.6	16.1
O=C(c1cccn2c(=O)c3cc4ccccc4cc3nc12)N1CCN(c2ccccc2)CC1	.	45.2	27.8	69.8*	4.6	.
CC[C@H](C)[C@@H](C(=O)NCCCCCCCCCCC(=O)N1CCN(C(=O)OC(C)(C)C)CC1)n1cc(CCCCN=C(NC(=O)OC(C)(C)C)NC(=O)OC(C)(C)C)nn1	.	-8.2	-7.3	5.3	56.1*	.
COc1ccc(-c2oc3c(c2C#CC2(O)CCCCC2)C(OC)CCC3)cc1 (centres undefined)	-0.1	.	.	.	.	-389.7
Nc1ccc(N=Nc2ccccc2)c(N)n1	2.1	22.3	15.3	3.8	-5.4	36.3*
CC1=C(C)C(=O)C(N2CCOCC2)=CC1=O	-0.8	.	.	.	.	47.3*
COc1cccc(OC)c1-c1nn2c(-c3cc(-c4ccccc4)n[nH]3)nnc2s1	0.6	-101.0	13.1	13.8	53.1*	19.2
Oc1[nH]c2ccccc2c1C=Nc1ccccc1	-3.2	67.1*	46.5	62.1*	-10.7	38.2
CC1=NN(c2ccccc2)C(=O)/C1=C/C=C/c1ccc(N(C)C)cc1	2.2	.	.	.	.	37.5*
O=C(NC(=S)NNC(=O)c1ccccc1O)c1ccc([N+](=O)[O-])cc1	-0.6	76.7*	48.7	27.7	-2.0	35.9
COc1ccc(NC(=O)c2cc(S(=O)(=O)N3CCCC3)ccc2C)cn1	1.0	2.9	-9.5	-6.1	0.6	8.8
COc1ccc(-n2c(C)cc(/C=C3/SC(=S)N(C)C3=O)c2C)cc1	-27.4	.	.	.	.	19.2
Cc1ccc2cccc(NC3OC(=O)c4ccccc43)c2n1 (centres undefined)	-22.6	51.0*	21.5	36.1	7.6	9.7
COc1ccc(NC(=O)C2CCC(N3C(=O)C4C5C=CC(C5)C4C3=O)CC2)cc1 (centres undefined)	2.7	-7.0	1.7	1.9	-2.5	20.3
Brc1ccc(Nc2nc(-c3cccnc3)cs2)cc1	2.0	-3.7	-10.6	8.3	-5.4	2.0
COc1ccc2cc(C(=O)N3CCCC(Nc4ccc(F)cc4)C3)n(C)c2c1 (centres undefined)	-0.3	19.9	2.0	-2.1	9.7	-1.7
Cc1ccc(NS(=O)(=O)c2cc([N+](=O)[O-])ccc2NNC(=S)Nc2cccc(Cl)c2)c(C)c1	54.4*	.	.	.	.	35.4
CCN(CC)CCN(C(=O)c1ccc2c(c1)CCCC2)c1nc2cc(OC)c(OC)cc2s1	0.7	-16.7	-11.3	-0.6	47.5*	2.6
